IMP-1 inhibitor = blocks Pseudomonas aeruginosa IMP-1 metallo-beta-lactamase | purified IMP-1, nitrocefin hydrolysis, epi-absorbance fluorescence | inhibition, % at 5.6 µM | actives 0.45% (n = 290,000);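 active means inhibition above the mean plus 3 SD of all compounds in the same screening run, cut at about 4.5% in these data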;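 further: 0% = IMP-1 with DMSO and 100% = DMSO wells lacking enzyme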
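System: Purified IMP-1 | Read-out basis: Percent enzyme inhibition | Controls: IMP-1 with DMSO as 0%, enzyme-free DMSO as 100% | Replicates: One well per compound | Doses: 5.6 µM nominal single concentration | Detection: Epi-absorbance fluorescence, 480 nm excitation, 530 nm emission | Incubation: 25 °C, 15 min preincubation, 25 min reaction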
VIM-2 inh = inhibitors of Pseudomonas aeruginosa VIM-2 metallo-beta-lactamase | actives 0.89% (n = 290,000) | AID 1527 | inhibition, % at 5.6 µM | purified VIM-2, nitrocefin hydrolysis, epi-absorbance fluorescence;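 active means inhibition above the mean of all tested compounds plus 3 SD, cutoff set per screening run, cut at about 7.5% in these data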;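 further: red hydrolysis product quenches plate fluorescence so inhibitors raise well fluorescence; 0% = enzyme with DMSO and 100% = DMSO without enzyme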
MEKK2wt PB1 HTS = raises or lowers MEK5 binding to wildtype human MEKK2 PB1 domain; Q9Y2U5; bead flow cytometry, Alexa488-MEK5 binding to MEKK2 WT; actives lie on both sides; binding response (% of control), % at 10 µM; actives 1.1% (n = 290,000); in the data active means binding response below about 67% or above about 130%
MEKK2 mut-MEK5 = signal of MEK5 binding to mutant human MEKK2 PB1 domain; bead flow cytometry, Alexa488-MEK5 binding to MEKK2 mutant; percent response, % at 10 µM; actives 0.35% (n = 290,000); in the data active means percent response above about 24%, passing the limit was not always enough
MEKK3 PB1 HTS = modulators (inhibitors or enhancers) of MEK5 binding to human MEKK3 PB1 domain; actives 1.4% (n = 290,000); Q99759; bead-based flow cytometry, Alexa488-MEK5 binding to MEKK3; actives lie on both sides; 0 = blocked by unlabeled MEK5, 100 = vehicle; binding response (% of control), % at 10 µM;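 active means binding response more than 3 SD above or below the average of its plate-row segment, actives on both sides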;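 further: Alexa488 bead fluorescence after subtracting the streptavidin-only scavenger bead signal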
Target sequence (Q99759 whole entry, looked up, the tested form may be a part): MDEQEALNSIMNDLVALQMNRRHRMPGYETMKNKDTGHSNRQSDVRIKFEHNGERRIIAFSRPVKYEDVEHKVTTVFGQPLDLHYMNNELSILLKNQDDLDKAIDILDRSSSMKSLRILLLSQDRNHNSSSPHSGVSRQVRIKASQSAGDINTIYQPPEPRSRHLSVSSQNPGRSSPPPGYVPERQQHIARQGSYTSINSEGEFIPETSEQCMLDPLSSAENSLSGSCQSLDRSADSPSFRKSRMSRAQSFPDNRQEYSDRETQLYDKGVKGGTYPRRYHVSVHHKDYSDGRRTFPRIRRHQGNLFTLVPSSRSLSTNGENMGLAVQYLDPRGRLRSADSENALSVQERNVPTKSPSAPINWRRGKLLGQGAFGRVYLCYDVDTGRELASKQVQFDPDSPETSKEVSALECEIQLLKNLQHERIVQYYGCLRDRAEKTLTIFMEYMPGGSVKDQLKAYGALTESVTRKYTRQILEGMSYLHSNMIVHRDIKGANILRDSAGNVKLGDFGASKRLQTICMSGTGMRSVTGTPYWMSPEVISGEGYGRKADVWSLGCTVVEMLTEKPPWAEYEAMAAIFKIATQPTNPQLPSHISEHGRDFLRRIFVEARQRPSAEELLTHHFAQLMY
An asterisk follows results filed as active; x = no result shown; ! = a repeat was not active; [ ] = remark or other dose. A selection: hits, their analogues and other compounds. The true share with any hit is near 3.4%.

SMILES	IMP-1 inhibitor	VIM-2 inh	MEKK2wt PB1 HTS	MEKK2 mut-MEK5	MEKK3 PB1 HTS
CCOC(=O)c1ccccc1NC(=O)COC	-3.0	-3.1	98.0	2.0	99.0
COc1ccccc1S(=O)(=O)Cc1ccc(C(=O)NCCCN2CCN(c3ccc(F)cc3)CC2)o1	-0.2	-0.1	140.0*	10.0	104.0
Cc1cc(N2CCN(C)CC2)nc2ccc(NC(=S)NCCN3CCc4ccccc4C3)cc12	-1.1	1.2	158.0*	26.0	110.0
Cc1ccc(NC(=S)NC(=O)c2ccccc2)cc1NC(=S)NC(=O)c1ccccc1	-1.8	-1.6	2.0*	-11.0	83.0
O=C(CSc1nnnn1-c1ccccc1)NC(=O)Nc1ccc2c(c1)OCCO2	5.6*	1.1	92.0	-29.0	92.0
COCCCNCCOCCSc1ccc(Cl)cc1	-2.0	-3.8	93.0	-2.0	91.0
CCOc1ccc(Nc2cc(C)nc3nc(C)nn23)cc1	1.2	8.4*	98.0	-4.0	106.0
COc1ccc(C(=O)n2nc(C)cc2C)cc1OC	-1.3	-1.8	100.0	0.0	97.0
COCCCNC(=O)c1cc2c(=O)n(C)c3ccccc3c2n1C	-2.8	7.8*	98.0	0.0	91.0
NC(=S)N/N=C/c1c(O)c(Br)cc2oc3c(c12)CCCC3	-2.8	-5.5	104.0	4.0	107.0
Cc1[nH]c2ccccc2c1CCC(N)=O	0.4	-0.7	102.0	7.0	102.0
c1cn2cc(CSC3CCCCC3)nc2s1	-2.5	9.1*	103.0	4.0	100.0
COc1ccc(/C=N/n2c(C)nnc2C)c(OC)c1OC	-2.6	0.7	89.0	-2.0	91.0
CN(C)c1cccc(C(=O)N(C)C2CCCN(Cc3ccccc3F)C2)c1 (stereo not drawn)	-2.4	0.7	100.0	0.0	99.0
CCOc1cc(/C=N\NC(=O)Cn2nc([N+](=O)[O-])cc2C)ccc1OCc1cccc2ccccc12	-2.2	-2.3	98.0	1.0	101.0
COc1ccc(CNC(=O)C(OC(C)=O)c2ccccn2)cc1 (stereo not drawn)	5.8*	-1.2	87.0	-2.0	86.0
Cc1cc(S(=O)(=O)N2CCN(c3ccc(F)cc3)CC2)c(C)s1	-2.8	-0.5	105.0	4.0	102.0
N#CC1=C2SCN(c3ccccc3)CN2C(=O)CC1c1ccccc1Cl (stereo not drawn)	-1.6	-0.3	98.0	6.0	98.0
O=C(CCN1C(=O)C2C3CCC(C3)C2C1=O)Nc1cccc(Cl)c1 (stereo not drawn)	5.9*	2.6	100.0	-5.0	98.0
CC(C)CC(=O)Nc1cccc2c1C(=O)N(c1ccccc1)C2=O	7.5*	-0.7	102.0	-5.0	105.0
Cc1nc2c(ccc3nc(NC(=O)C4CC4)sc32)s1	-2.4	8.6*	91.0	-10.0	107.0
CN(C)CCN(Cc1ccco1)C(=O)c1oc2ccccc2c1NC(=O)COc1ccccc1	-2.9	1.9	124.0	12.0	103.0
Oc1ccc(Cl)cc1CNc1ccc(Br)cn1	-1.4	-0.2	76.0	-11.0	71.0
CCN1CCCC1CN(Cc1cc2ccc(C)cc2[nH]c1=O)C(=S)Nc1ccc(F)cc1 (stereo not drawn)	-0.2	10.3*	108.0	-2.0	100.0
Cc1ccccc1Cn1c(C)cc(C)c(C#N)c1=O	4.5*	-1.6	95.0	-8.0	103.0
SMILES	IMP-1 inhibitor	VIM-2 inh	MEKK2wt PB1 HTS	MEKK2 mut-MEK5	MEKK3 PB1 HTS
COc1ccc(-c2nc3ccc(N4CCN(C)CC4)cc3c(=O)[nH]2)cc1	-3.2	8.1*	90.0	-11.0	88.0
Cc1ccc2nc3c(cc(C(=O)NCCN4CCOCC4)c(=N)n3CCCN3CCOCC3)c(=O)n2c1	-4.1	8.9*	102.0	6.0	103.0
CCN(CC)C(=O)c1ccc(/C=C/c2c[nH]c3ccccc23)[n+](C)c1	4.8*	5.7	102.0	-4.0	98.0
NC(=O)C1CCN(CCC(=O)Nc2ccc3c(c2)CCC3)CC1	-3.8	-1.5	107.0	4.0	115.0
O=C(NC(=S)Nc1nc(-c2ccc([N+](=O)[O-])cc2)cs1)c1ccco1	62.5*	-4.9	94.0	-3.0	93.0
O=C(O)CN1CCCC1=Nc1ccccc1	4.8*	2.5	93.0	-4.0	83.0
S=c1[nH]nc(-c2ccc(Br)cc2)n1-c1ccc2c(c1)OCCO2	-5.0	1.1	93.0	-11.0	96.0
Cc1c(CCOC(=O)C23CC4CC(CC(C)(C4)C2)C3)sc[n+]1CC(=O)c1ccccc1	-3.0	-3.7	133.0	-1.0	112.0
CC(C)CCn1c(=O)c2sccc2n2c(CCCC(=O)N3CCN(c4ccccn4)CC3)nnc12	-2.3	8.6*	106.0	4.0	105.0
Cc1cc(C)cc(NC(=O)c2ccc(NC(=O)c3ccco3)cc2)c1	-2.1	-1.9	97.0	3.0	99.0
COc1ccc(/C=C2\SC(=S)N(CCC(=O)NC3C=CS(=O)(=O)C3)C2=O)cc1 (stereo not drawn)	11.7*	-3.6	96.0	7.0	97.0
COc1ccc(OCc2nnc(SCC(=O)N3CCOCC3)o2)cc1	-3.7	-0.9	108.0	-1.0	108.0
CN(C)c1ncc(C2=C(Cl)C(=O)C(N3CCCC3)=C(Cl)C2=O)s1	5.2*	-0.2	89.0	-6.0	87.0
CN1C(=O)[C@@H]2[C@@H]3C[C@@H]([C@H]4ON=C(c5ccc(Cl)cc5)[C@@H]34)[C@@H]2C1=O	-3.4	-2.3	101.0	-1.0	102.0
CCOC(=O)c1cnc(-n2cc(C)cn2)nc1NCc1ccc2c(c1)OCO2	-5.3	8.1*	102.0	7.0	112.0
CC(C)Cn1c(=O)c2sccc2n2c(CCCC(=O)N3CCC(N4CCCCC4)CC3)nnc12	-2.1	7.7*	102.0	1.0	98.0
O=C(Cn1c(O)c(/C=C2\C=Nc3ccccc32)sc1=O)N1CCOCC1	-2.9	-1.8	99.0	0.0	99.0
COC(=O)c1ccccc1NC(=O)CCS(=O)(=O)c1ccc(Br)cc1	34.9*	-2.3	89.0	-29.0	93.0
CCc1ccc(C(CNC(=O)c2ccc3c(=O)n(-c4ccccc4F)c(=S)[nH]c3c2)N(C)C)cc1 (stereo not drawn)	-3.4	0.3	109.0	-1.0	108.0
N=c1c(C(=O)NCCN2CCOCC2)cc2c(=O)n3ccccc3nc2n1Cc1ccc(F)cc1	-4.0	8.1*	98.0	-3.0	97.0
COc1ccc(CCN(Cc2cccs2)S(=O)(=O)c2ccc(S(=O)(=O)N3CCCCCC3)cc2)cc1OC	-3.3	-2.5	115.0	11.0	102.0
CCc1n[nH]c(=S)n1/N=C/c1cc(OC)cc([N+](=O)[O-])c1O	4.6*	-0.8	102.0	-2.0	102.0
Cc1nn(Cc2ccccc2)c(Cl)c1/C=N/NC(=O)c1cccnc1	-2.5	-4.4	100.0	-1.0	100.0
CC(=O)c1ccc(N2CCN(S(=O)(=O)c3cc4c(cc3C)NC(=O)CO4)CC2)cc1	1.6	1.4	0.0*[inhibitor]	-21.0	1.0*[inhibitor]
Cc1cc2nc(C3CCN(C(=S)NCC(C)C)CC3)[nH]c2cc1C	-2.3	-2.6	100.0	15.0	96.0
